Screening data as filed in PubChem BioAssay.
TDP2 absorb – blocks human TDP2 phosphodiesterase activity; recombinant TDP2, T5PNP hydrolysis, p-nitrophenol absorbance 415 nm; 370,000 tested, 0.34% active; inhibition, % at 12.8 µM; O95551;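 active = inhibition above the mean of all tested compounds plus 3 SD, set per campaign, cut at about 25% in these data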;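 also: 0% = DMSO with enzyme and 100% = buffer with substrate but no TDP2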
Target sequence (O95551 whole entry, looked up): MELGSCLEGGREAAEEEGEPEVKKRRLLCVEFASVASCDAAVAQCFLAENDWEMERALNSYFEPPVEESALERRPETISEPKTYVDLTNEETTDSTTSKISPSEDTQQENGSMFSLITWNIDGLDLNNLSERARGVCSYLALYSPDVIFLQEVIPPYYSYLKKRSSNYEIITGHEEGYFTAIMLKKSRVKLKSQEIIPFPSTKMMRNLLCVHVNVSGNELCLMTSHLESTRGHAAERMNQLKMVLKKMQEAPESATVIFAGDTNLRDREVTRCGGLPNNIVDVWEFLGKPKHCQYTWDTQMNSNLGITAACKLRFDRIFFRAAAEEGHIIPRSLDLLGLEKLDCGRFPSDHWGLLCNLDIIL
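Evaluation: % inhibition relative to enzyme-containing and enzyme-free wells. Material: recombinant human TDP2. Benchmarks: enzyme-free and DMSO wells. Timing: enzyme reaction with compound for 2 h at 37 °C. Compound dosing: 12.8 µM only. Measured by: p-Nitrophenol epi absorbance. Reagent: T5PNP substrate at 5 mM, a TopII-DNA adduct mimic. Replication: single well per compound.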
UHRF1 binding – blocks human UHRF1 binding to methylated DNA | Q96T88 | UHRF1 binding to methylated oligo, TR-FRET | inhibition, % at 4.4 µM | 370,000 tested, 0.75% active; in the data active = inhibition above about 21%;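 also: UHRF1 SRA domain binding a hemimethylated CpG hairpin DNA probe; 0% = median of test compound wells and 100% = reference inhibitor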
MBD2 DNA inh – MBD2-methylated oligo binding inhibition | TR-FRET, MBD2 binding to methylated oligonucleotide | 370,000 tested, 0.31% active | Q9UBB5 | inhibition, % at 4.4 µM; in the data active = inhibition above about 13%
LEDGF integ inh – blocks HIV-1 LEDGF/p75-dependent DNA integration; TR-FRET IN-LEDGF/p75 DNA integration, Eu/Cy5; inhibition, % at 3.7 µM; 370,000 tested, 0.64% active;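 active = inhibition above the screen-wide mean plus 3 SD, cut at about 13% in these data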;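 also: signal is the Cy5 over europium emission ratio at 671 and 618 nm; 0% = plate median of compound wells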
The depositor's hits bear a star. Shown are actives, neighbours in structure and some others; about 1.6% of the full set was active somewhere.

SMILES	TDP2 absorb	UHRF1 binding	MBD2 DNA inh	LEDGF integ inh
Cc1ccc(OCc2nnc(SCC(=O)Nc3ccc(S(N)(=O)=O)cc3)n2-c2ccc(Cl)cc2)cc1	1.6	-0.5	-1.1	0.7
O=C1CC(c2ccco2)CC(O)=C1C=Nc1ccccc1-c1ccccc1 (configuration not stated)	-4.1	-1.4	5.5	2.5
CCOC(=O)[C@]12CCCCC/C=C\1N(Cc1ccc(OC)cc1)C(=O)[C@H]2CC(=O)NCCCOC	-2.5	0.5	-1.6	2.4
Cc1ccc(S(=O)(=O)/N=C2\C=C(NS(=O)(=O)c3ccccc3)C(=O)c3ccccc32)c(C)c1	3.4	-2.3	-16.7	1.7
C/C(=N\Nc1nc2ccccc2[nH]1)c1ccc(N2CCOCC2)cc1	6.0	33.5*	3.2	-0.4
Cc1c(Br)c(=O)oc2c(Br)c(O)c(O)cc12	-10.4	30.8*	10.2	-3.4
O=C(COCc1ccccc1)N1CC[C@H]2[C@H](CCCN2Cc2ccccc2)C1	-1.0	-0.8	2.2	2.9
NC(=O)c1nc(N2CCOCC2)nc(N2CCOCC2)n1	0.6	37.1*	-1.8	1.2
O=C(COC(=O)c1cc(=O)[nH]c2ccccc12)NC1CCCC1	0.7	30.0*	6.4	-0.3
Cc1ccc(NN2C(=O)C=C(c3ccccc3)C2=O)cc1	2.0	20.9*	1.8	3.3
COc1cc(NS(=O)(=O)c2ccc(C)cc2)c2ncccc2c1	-2.0	-0.1	-2.4	-25.8
CN1CCN(c2ccc(NC(=O)c3ccc(-c4ccccc4F)o3)cc2)CC1	2.9	37.3*	-3.4	-0.5
COc1ccc(-c2cc(NC(=O)Cc3c[nH]c4ccccc34)ccc2Nc2cccnc2)c(OC)c1	-2.3	-2.5	2.4	-3.0
CCCCN=C(N)NC(=O)OCc1ccccc1	-0.2	0.1	0.8	-1.2
CCN1CCN(c2ccc(S(=O)(=O)N3CCCCC3)cc2NC(=O)CC(C)c2ccccc2)CC1 (configuration not stated)	7.3	51.6*	1.3	-0.6
COC(=O)c1ccc(Cn2cnc3cnccc32)cc1	3.9	24.8*	0.0	-4.1
CC(NC(=O)Nc1cccc([N+](=O)[O-])c1)(C(F)(F)F)C(F)(F)F	9.7	73.2*	-3.6	1.4
Oc1ccc(N=Nc2cccc(Cl)c2)cc1C=Nc1ccc(N2CCOCC2)cc1	-0.9	1.5	2.8	13.2
O=C(CSc1nc(-c2ccccc2Cl)ns1)c1ccc(Cl)cc1	4.3	32.0*	3.3	2.2
C=CCN1[C@@H](C)COc2cc(N3CCSCC3)ccc2S1(=O)=O	-1.9	-4.2	0.2	4.2
CCC(C)n1c(SC(C)C#N)nc2ccccc2c1=O (configuration not stated)	-3.5	27.6*	-1.4	-0.6
C[C@@]12C(=O)N(CC3CC3)CC(=O)N1[C@H](C1CC1)[C@@H]1C(=O)N(c3ccccc3)C(=O)[C@@H]12	5.0	39.3*	-2.7	-0.9
Cc1ccc(C(=O)NC2CCS(=O)(=O)C2)cc1S(=O)(=O)N1CCCCCC1 (configuration not stated)	-1.6	23.3*	1.3	5.4
O=C(Nc1cccnc1)NC1CCCCC1	-13.5	24.8*	3.1	0.5
CC1(c2ccc(O)cc2)NC(=O)N(c2ccccc2)N1 (configuration not stated)	1.7	24.0*	11.4	-1.7
SMILES	TDP2 absorb	UHRF1 binding	MBD2 DNA inh	LEDGF integ inh
CN1CCN(CC(=O)n2c3c(c4ccccc42)CCCC3)CC1	29.1*	6.5	3.4	-3.5
CCOc1ccc(-c2nn[nH]n2)cc1	3.0	2.8	2.5	2.7
Cc1cccc(C)c1NC(=O)C1(C)CCC(=O)N1c1cc(C(C)(C)C)nn1C (configuration not stated)	-3.9	22.2*	11.2	4.4
CSc1nc(-c2ccc(Cl)cc2)nn1S(=O)(=O)c1ccccc1	-22.0	21.4*	7.7	3.5
C/C(=N/NC(=O)c1ccco1)c1ccc(NC(=O)c2ccc(Br)o2)cc1	-15.7	-0.9	1.8	0.8
COC(=O)C1CN(Cc2cn(Cc3ccccc3)nn2)CCS(=O)(=O)N1Cc1ccc(Cl)cc1 (configuration not stated)	6.5	1.0	-3.3	1.9
O=C(Nc1c(-c2ccccc2)nc2ncccn12)c1ccc(F)cc1	-4.7	2.1	-2.2	-0.7
CNC(=O)c1c(C)nn(-c2ccc(F)c(Cl)c2)c1-c1cc(C)on1	-1.1	22.2*	4.0	-0.6
COc1ccc(C(=O)Cn2nnc(-c3ccccc3-n3cnnn3)n2)cc1	14.4	34.3*	-0.3	0.0
CC(C)(C)OC(=O)/C=C/[C@@H](CCCCl)Sc1ccc(C(C)(C)C)cc1	-8.6	-3.6	-1.1	-2.9
COc1ccc(CN2C[C@@]3(O)CC[C@@H](O)[C@@H](OC)[C@@H]3[C@@](C)(O)[C@@H]2CC=C(C)C)cc1	-14.0	2.5	-2.7	2.5
O=C(CCCNC(=O)c1ccc(Cl)cc1)Nc1ccc(Br)cc1	7.9	-0.8	-0.4	2.8
Cc1nn(C)c(C)c1C1C(C#N)=C(N)OC2=C1C(=O)CCC2 (configuration not stated)	7.7	21.4*	9.3	-0.1
CC(C)(C)[C@@H]1C=C(C(=O)NC2CC2)O[C@H](OCc2ccc(CO)cc2)C1	0.5	37.2*	6.7	0.3
C/C(C/C(C)=C1/SC(=S)NC1=O)=C1\SC(=S)NC1=O	14.6	44.8*	18.5*	20.5*
Cc1n[nH]c(=S)n1/N=C/c1ccc(-c2ccccc2[N+](=O)[O-])o1	1.4	-1.1	-0.9	-1.0
COC(=O)[C@]12C[C@H](CC(=O)NCc3ccc(OC)c(OC)c3)C(=O)N(Cc3ccccc3)C1=C[C@H](COCc1ccccc1)O[C@@H]2C	-7.3	0.0	-2.9	-3.1
O=[N+]([O-])c1cc(Br)cc(/C=N/n2cnnc2)c1O	-1.9	39.9*	-12.3	1.3
O=C1CC(NS(=O)(=O)c2cccnc2)CN1c1ccccc1 (configuration not stated)	3.4	-1.0	0.4	-2.4
CCCCCCCCNS(=O)(=O)CCNCc1ccccc1	0.0	22.5*	1.3	-3.2
O=C(CC1Sc2ccccc2NC1=O)Nc1cccnc1 (configuration not stated)	7.6	-1.3	-3.2	0.3
